The values that follow come from ChEMBL document CHEMBL1153735, “Synthesis and in vitro cytostatic activity of new beta-D-arabino furan[1',2':4,5]oxazolo- and arabino-pyrimidinone derivatives” (Eur J Med Chem, 2010).

The structures appear in SMILES notation. Calls of active or inactive are those of the source. The rule behind the calls is not given here.

One assay relates to CCRF-CEM. The experiment in a line: Cytotoxicity against human CEM cells after 2 days. The assay is classed as functional, cell-based. The conditions noted are these: for IC50: Homo sapiens, CCRF-CEM, 48 h.
For a further assay, the system named is L1210. The experiment in a line: Cytotoxicity against mouse L1210 cells after 2 days. It is filed as functional, cell-based. The conditions noted are these: L1210, 48 h. Summed up:
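L1210 cells at 300,000–500,000 cells/mL were added to an equal volume of diluted compound. After 2 days at 37 °C, cells were counted with a Coulter counter. IC50 is the concentration that inhibits proliferation by 50%.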

Assay [1] is described as follows: Cytotoxicity against human Molt4/C8 cells after 2 days. The conditions noted are these: MOLT-4, 48 h. The assay is classed as functional, cell-based.
Assay [2] deals with Influenza A virus. The experiment in a line: Antiviral activity against influenza A H1N1 virus infected in […] cells assessed as inhibition of virus induced cytopathic effect. It is filed as functional, organism-based. In general terms: Cytopathic effects are the visible damage that an infection or toxin causes in cultured cells.
For a further assay, the system named is Vaccinia virus. The experiment in a line: Antiviral activity against Vaccinia virus infected in human HEL cells assessed as inhibition of virus induced cytopathic effect. The assay is classed as functional, organism-based. The conditions noted are these: Orthopoxvirus vaccinia.
For a further assay, the system named is Feline coronavirus. The experiment in a line: Antiviral activity against Feline coronavirus infected in CRFK cells assessed as inhibition of virus induced cytopathic effect. The assay is classed as functional, organism-based. Summed up:
(§1)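 Confluent monolayers in 96-well plates were infected with 100 CCID50 of virus, with 1 h adsorption before residual virus was removed. Cultures were then kept with test compound at 200, 40 or 8 μM. Cytopathic effect was scored once it was complete in untreated infected controls.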

The subject of assay [3] is Vesicular stomatitis virus. The experiment in a line: Antiviral activity against VSV infected in human HEL cells assessed as inhibition of virus induced cytopathic effect. The assay is classed as functional, organism-based.
The next assay relates to Sindbis virus. Nature of the assay: Antiviral activity against Sindbis virus infected in african green monkey Vero cells assessed as inhibition of virus induced cytopathic effect. It is filed as functional, organism-based. The method, boiled down:
as §1

The next assay deals with Human alphaherpesvirus 2. Nature of the assay: Antiviral activity against HSV2 G infected in human HEL cells assessed as inhibition of virus induced cytopathic effect. The assay is classed as functional, organism-based. The conditions noted are these: strain G. Summed up:
as §1

For a further assay, the system named is Influenza B virus. The experiment in a line: Antiviral activity against influenza B virus infected in MDCK cells assessed as inhibition of virus induced cytopathic effect. It is filed as functional, organism-based.
The next assay relates to Punta Toro virus. The experiment in a line: Antiviral activity against Punta Toro virus infected in african green monkey Vero cells assessed as inhibition of virus induced cytopathic effect. The assay is classed as functional, organism-based. Summed up: as §1
The next assay deals with Human alphaherpesvirus 1. Nature of the assay: Antiviral activity against HSV1 KOS infected in human HEL cells assessed as inhibition of virus induced cytopathic effect. The assay is classed as functional, organism-based. The method, boiled down: as §1
Assay [4] concerns Influenza A virus. Nature of the assay: Antiviral activity against influenza A H3N2 virus infected in […] cells assessed as inhibition of virus induced cytopathic effect. It is filed as functional, organism-based.
The subject of the next assay is Human respirovirus 3. Nature of the assay: Antiviral activity against Parainfluenza virus 3 infected in african green monkey Vero cells assessed as inhibition of virus induced cytopathic effect. It is filed as functional, organism-based. The method, boiled down:
as §1

Assay [5] concerns Mammalian orthoreovirus 1. The experiment in a line: Antiviral activity against Reovirus 1 infected in african green monkey Vero cells assessed as inhibition of virus induced cytopathic effect. The assay is classed as functional, organism-based. The method, boiled down: as §1

Regarding `CC(=O)c1cnc2n(c1=O)[C@@H]1[C@H](O2)O[C@H](CO[Si](C)(C)C(C)(C)C)[C@H]1O[Si](C)(C)C(C)(C)C`, the IC50 with CCRF-CEM was found to be 7.5 µM; with L1210 it was 6 µM; in assay [1], 7.9 µM.
For the compound `CC(C)(C)[Si](C)(C)OC[C@H]1O[C@H]2Oc3nc4c(c(=O)n3[C@H]2[C@@H]1O[Si](C)(C)C(C)(C)C)CCCC4`, the result (in the assay on Influenza A virus [2]; in the assay on Feline coronavirus; in assay [3]; in the assay with Sindbis virus; in the assay with Human alphaherpesvirus 2; in the assay with Influenza B virus) was inactive. Also, the result (in the assay on Punta Toro virus; in the assay on Human alphaherpesvirus 1; in the assay with Influenza A virus [4]; in the assay on Human respirovirus 3; in assay [5]) was inactive. Besides, the figures for the EC50 with Vaccinia virus and in the assay on CCRF-CEM (ccrf-cem) were 45 µM and “Not Active”, respectively. The IC50 with CCRF-CEM worked out at 126 µM; in the assay on L1210 it was 201 µM; in [1], 129 µM.
Take `O=c1[nH]c2c(c(=O)n1[C@@H]1O[C@H](CO)[C@@H](O)[C@@H]1O)CCCC2`: the IC50 (in the assay with CCRF-CEM; with L1210; in [1]) was > 500 µM each time.
Take `C/C(N)=C1/C=NC(=O)N([C@@H]2O[C@H](CO[Si](C)(C)C(C)(C)C)[C@@H](O[Si](C)(C)C(C)(C)C)[C@@H]2O)C1=O`: the IC50 in the assay on CCRF-CEM was found to be 17 µM; in [1] it was 18 µM.
Regarding `CC(C)(C)[Si](C)(C)OC[C@H]1O[C@H]2Oc3nc(=O)c4c(n3[C@H]2[C@@H]1O[Si](C)(C)C(C)(C)C)CCCC4`, the IC50 in the assay with CCRF-CEM was determined as 212 µM; with L1210, 229 µM; in assay [1], 185 µM.
Regarding `Nc1ccn([C@@H]2O[C@H](CO)[C@@H](O)[C@@H]2O)c(=O)n1` [CYTARABINE], the IC50 in the assay with CCRF-CEM and in the assay with L1210 was 0.024 µM throughout.
As for `CC(=O)c1cnc2n(c1=O)[C@@H]1[C@H](O2)O[C@H](CO)[C@H]1O`, the figures for the IC50 (with CCRF-CEM; with L1210; in [1]) were 254 µM, 312 µM and 380 µM, respectively.
The corresponding values for `O=c1nc2n(c3c1CCCC3)[C@@H]1[C@H](O2)O[C@H](CO)[C@H]1O` are > 500 µM, > 500 µM and > 500 µM.
The corresponding values for `O=c1c2c(nc3n1[C@@H]1[C@H](O3)O[C@H](CO)[C@H]1O)CCCC2` are > 500 µM, > 500 µM and > 500 µM.
Consider `CC(=O)c1c[nH]c(=O)n([C@@H]2O[C@H](CO)[C@@H](O)[C@@H]2O)c1=O`, for which the IC50 (in the assay on CCRF-CEM; in the assay with L1210; in assay [1]) was > 500 µM in each case.
Consider `C/C(N)=C1/C=NC(=O)N([C@@H]2O[C@H](CO)[C@@H](O)[C@@H]2O)C1=O`, for which the IC50 with CCRF-CEM was determined as 217 µM; in the assay on L1210, 211 µM; in assay [1] it was 299 µM.
For the compound `CN(C)/C=N\C1=N[C@@H]2[C@H](O1)O[C@H](CO[Si](C)(C)C(C)(C)C)[C@H]2O[Si](C)(C)C(C)(C)C`, the values for the IC50 (with CCRF-CEM; in the assay on L1210; in assay [1]) were 215 µM, 254 µM and 226 µM, respectively.
The corresponding values for `O=c1[nH]c(=O)n([C@@H]2O[C@H](CO)[C@@H](O)[C@@H]2O)c2c1CCCC2` are > 500 µM, > 500 µM and > 500 µM.
On the same counts, the results for `CCOC(=O)c1cnc2n(c1=O)[C@@H]1[C@H](O2)O[C@H](CO)[C@H]1O` are > 500 µM, > 500 µM and > 500 µM.
For `CN(C)/C=N\C1=N[C@@H]2[C@H](O1)O[C@H](CO)[C@H]2O`, the IC50 (in the assay on CCRF-CEM; in the assay with L1210; in [1]) was > 500 µM in each case.
As to `CCOC(=O)c1c[nH]c(=O)n([C@@H]2O[C@H](CO)[C@@H](O)[C@@H]2O)c1=O`, the IC50 (in the assay with CCRF-CEM; in the assay on L1210; in assay [1]) was > 500 µM each time.

Usually IC50 stands for the concentration that gives 50% inhibition. The term EC50 denotes the concentration needed to bring the measured effect to its halfway point.
